STAT3 activator: STAT3 signaling activation | U3A cells, IL-6 STAT3-luciferase reporter, luminescence; 100% = signal with IL-6 EC80 alone | activation (% of control), % at 5.6 µM | 190,000 compounds, 0.91% hits | AID 871;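 active = activation above the screen-wide mean of compound activation plus 3 SD, cut at about 130% in these data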;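 also: 0% = background luminescence of wells with medium and substrate only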
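Detection: reporter luminescence signal / Assay system: STAT1-lacking human U3A cells, STAT3 luciferase reporter / Incubation: compound pre-incubation 1 h before IL-6, then 6 h stimulation at 37 °C / Control set: IL-6-only high control / Read-out: % activation relative to IL-6 control / Probe or stimulus: Interleukin-6, 33 ng/mL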
ABCB6 inh 2: blocks the human ABCB6 transporter; Q9NP58; K562-ABCB6 porphyrin accumulation, flow cytometry, 1 h; hits give low values; fluorescence ratio to DMSO, % at 10 µM; 360,000 compounds, 0.19% hits; AID 602162;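 active = fluorescence ratio to DMSO below 75%, the collection mean minus 3 SD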;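 also: signal is porphyrin accumulated inside mitochondria; 100% equals median channel fluorescence of DMSO control wells; lower ratio means ABCB6 inhibition with less porphyrin fluorescence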
AHR activator: human AHR activation | AHR-responsive luciferase reporter cells, luminescence | 320,000 compounds, 2.5% hits | P35869 | activation, % at 5 µM | AID 2796; in the data active = activation above about 47%;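 also: 0% = vehicle wells and 100% = reference agonist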
GAA850 FXN act: frataxin GAA850 promoter activation | AID 540364 | HEK293 lucGAA850 FXN promoter luciferase reporter, 24 h; percent of 10 µM SAHA response | 360,000 compounds, 0.56% hits | activation, % at 6 µM;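 active = activation above the average of all compounds screened plus 3 SD, cutoff fixed separately per campaign, cut at about 7.5% in these data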;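 also: 0% = DMSO wells and 100% = 10 µM SAHA wells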
Active calls of the source: *. The list is not random: actives were taken first. Their share in the collection is about 3.3%.

`COc1ccccc1/C=C/C=N/NC(=O)CCn1nnc2ccccc21` gave STAT3 activator 95.1, ABCB6 inh 2 96.0, AHR activator 66.4* and GAA850 FXN act -1.7.
For CC(C)(C)n1nc2c(c1NC(=O)c1cc(Cl)ccc1[N+](=O)[O-])CS(=O)(=O)C2 the results were ABCB6 inh 2 98.0, AHR activator -0.1 and GAA850 FXN act 0.5.
CCOC(=O)/C(=C/c1ccc(OC(F)F)cc1)C1=Nn2c(nnc2-c2ccc(Cl)cc2)SC1 was read as ABCB6 inh 2 99.0 and GAA850 FXN act 3.6.
O=C(Nc1ccc(-c2csc(Nc3cccc(C(F)(F)F)c3)n2)cc1)c1ccccc1 was read as ABCB6 inh 2 91.0, AHR activator 78.1* and GAA850 FXN act -0.5.
O=C(O)C(Cc1ccccc1)N1C(=O)c2ccccc2C1=O (stereo not given) was read as STAT3 activator 108.2, ABCB6 inh 2 95.0, AHR activator 45.8 and GAA850 FXN act 0.9.
`Cc1ccc2nc(SCc3nnc(-c4cccs4)o3)[nH]c2c1` gave STAT3 activator 100.2, ABCB6 inh 2 93.0, AHR activator 60.4* and GAA850 FXN act 1.3.
Screening O=C(Nc1ccccc1)c1ccc(NCCc2ccccc2)c([N+](=O)[O-])c1 returned STAT3 activator 87.7, ABCB6 inh 2 99.0, AHR activator 49.8* and GAA850 FXN act 1.6.
COC(=O)c1sccc1NC(=O)c1c(C)c(-c2cccc(Cl)c2)nc2ccccc12 was read as STAT3 activator 102.0, ABCB6 inh 2 98.0, AHR activator 12.7 and GAA850 FXN act 1.6.
Screening O=C(CSc1nnc(-c2ccccc2O)o1)Oc1ccc(OCc2ccccc2)cc1 returned STAT3 activator 88.4, ABCB6 inh 2 84.0, AHR activator 3.4 and GAA850 FXN act 1.4.
Screening O=C(Cc1cccc(NC(=O)C2CCCN(C(=O)C3CCCCC3)C2)c1)Nc1cccc(C(=O)N2CCOCC2)c1 (stereo not given) returned ABCB6 inh 2 98.0 and GAA850 FXN act -2.0.
Screening COc1ccccc1Nc1nc2nonc2nc1N1CCC(C)CC1 returned STAT3 activator 101.9, ABCB6 inh 2 103.0, AHR activator 3.4 and GAA850 FXN act 0.0.
`Cc1cc2nn(-c3ccccc3)nc2cc1NC(=O)c1cccs1` gave STAT3 activator 104.8, ABCB6 inh 2 93.0, AHR activator 68.4* and GAA850 FXN act 2.2.
For CC(=O)Nc1ccc(-c2cc(N)n(-c3ccccc3)n2)cc1 the results were ABCB6 inh 2 96.0, AHR activator 72.3* and GAA850 FXN act 7.6.
`O=C(Nc1cc2c(oc1=O)CCCC2=O)c1ccccc1` gave STAT3 activator 93.7, ABCB6 inh 2 101.0, AHR activator 61.6* and GAA850 FXN act -1.2.
`CCOc1[nH]n(-c2ccccc2)c(=O)c1C=NCc1ccncc1` gave STAT3 activator 101.6, ABCB6 inh 2 98.0, AHR activator 44.6 and GAA850 FXN act 3.3.
c1ccc(Nc2nc(-c3ccncc3)cs2)cc1 was read as STAT3 activator 108.7, ABCB6 inh 2 100.0, AHR activator 13.7 and GAA850 FXN act 5.2.
`CCCn1nc(NC(=O)c2cccs2)c2cc3cc(OC)ccc3nc21` gave STAT3 activator 84.6, ABCB6 inh 2 101.0, AHR activator 65.7* and GAA850 FXN act -2.1.
For CCCCN1c2cc(C)c(O)cc2C(C(=O)OCC)C1C (stereo not given) the results were STAT3 activator 99.0 and AHR activator 48.4*.
N#Cc1ccc(C(=O)Nc2cccc3ccccc23)c(F)c1 was read as ABCB6 inh 2 97.0, AHR activator -4.0 and GAA850 FXN act 0.3.
`Cc1cc(/C=C(\C#N)C(=O)NCc2cccs2)c(C)[nH]1` gave STAT3 activator 98.4, ABCB6 inh 2 100.0, AHR activator 18.1 and GAA850 FXN act 0.0.
For CC(C)(C)C(=O)Nc1nc2c(s1)COc1ccccc1-2 the results were STAT3 activator 98.3, ABCB6 inh 2 95.0, AHR activator 21.6 and GAA850 FXN act -0.4.
C/C(=N\Nc1nc(C)cc(-c2ccccc2)n1)c1cccc(N)c1 was read as ABCB6 inh 2 128.0, AHR activator 49.4* and GAA850 FXN act -0.5.
`COc1ccccc1CN1CC(C(=O)NCC2(O)CCCCC2)CCC1=O` (stereo not given) gave ABCB6 inh 2 103.0 and GAA850 FXN act -1.9.
For Clc1ccc(-c2nnc3sc(-c4ccc(Br)o4)nn23)cc1 the results were STAT3 activator 90.7, ABCB6 inh 2 104.0, AHR activator 61.4* and GAA850 FXN act 2.1.
